We go through three compounds from ChEMBL document CHEMBL5653631, “A Potent and Selective ULK1 Inhibitor Suppresses Autophagy and Sensitizes Cancer Cells to Nutrient Stress” (iScience, 2018).

Experiment [1] has as its target ALK tyrosine kinase receptor (Homo sapiens) (UniProt Q9UM73). Description: Inhibition of human recombinant ALK at 15 nM in presence of ATP by radiometric assay relative to control. In outline:
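Panel of 327 recombinant human kinases in radiometric activity assays, each screened in duplicate at a single inhibitor concentration; percent activity remaining relative to vehicle control, percent inhibition taken as 100 minus activity remaining.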

Experiment [2] deals with T1, Serine/threonine-protein kinase TAO1 (Homo sapiens) (UniProt Q7L7X3).
T1 sequence (whole entry): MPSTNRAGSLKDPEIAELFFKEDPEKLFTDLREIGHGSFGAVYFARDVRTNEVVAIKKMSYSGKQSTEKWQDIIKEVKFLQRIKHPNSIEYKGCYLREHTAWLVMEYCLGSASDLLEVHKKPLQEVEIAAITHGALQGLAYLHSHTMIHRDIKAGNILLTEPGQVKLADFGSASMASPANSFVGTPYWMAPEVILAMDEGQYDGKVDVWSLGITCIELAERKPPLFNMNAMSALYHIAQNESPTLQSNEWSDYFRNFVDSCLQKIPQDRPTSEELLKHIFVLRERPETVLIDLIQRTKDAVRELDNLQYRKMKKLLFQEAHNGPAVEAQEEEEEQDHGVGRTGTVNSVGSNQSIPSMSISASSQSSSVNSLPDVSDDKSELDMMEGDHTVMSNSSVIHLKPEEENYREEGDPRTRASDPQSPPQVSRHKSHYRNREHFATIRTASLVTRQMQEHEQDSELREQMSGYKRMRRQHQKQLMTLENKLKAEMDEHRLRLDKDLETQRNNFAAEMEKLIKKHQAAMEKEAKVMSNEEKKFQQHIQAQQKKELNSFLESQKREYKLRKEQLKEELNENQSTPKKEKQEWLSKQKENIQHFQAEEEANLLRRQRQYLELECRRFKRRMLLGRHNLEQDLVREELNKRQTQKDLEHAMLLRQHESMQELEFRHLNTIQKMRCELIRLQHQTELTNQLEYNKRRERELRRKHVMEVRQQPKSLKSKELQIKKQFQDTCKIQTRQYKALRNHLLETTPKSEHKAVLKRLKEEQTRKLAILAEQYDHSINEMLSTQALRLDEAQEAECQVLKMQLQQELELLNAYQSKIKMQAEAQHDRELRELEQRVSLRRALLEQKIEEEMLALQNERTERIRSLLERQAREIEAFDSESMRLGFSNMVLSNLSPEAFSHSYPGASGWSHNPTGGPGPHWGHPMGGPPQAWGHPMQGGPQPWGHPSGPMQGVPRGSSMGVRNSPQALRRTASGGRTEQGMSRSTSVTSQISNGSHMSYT
Description: Inhibition of human recombinant TAO1 at 15 nM related to control ULK1.

In experiment [3] the target is T2, Serine/threonine-protein kinase ULK2 (Homo sapiens) (UniProt Q8IYT8).
T2 sequence (whole entry): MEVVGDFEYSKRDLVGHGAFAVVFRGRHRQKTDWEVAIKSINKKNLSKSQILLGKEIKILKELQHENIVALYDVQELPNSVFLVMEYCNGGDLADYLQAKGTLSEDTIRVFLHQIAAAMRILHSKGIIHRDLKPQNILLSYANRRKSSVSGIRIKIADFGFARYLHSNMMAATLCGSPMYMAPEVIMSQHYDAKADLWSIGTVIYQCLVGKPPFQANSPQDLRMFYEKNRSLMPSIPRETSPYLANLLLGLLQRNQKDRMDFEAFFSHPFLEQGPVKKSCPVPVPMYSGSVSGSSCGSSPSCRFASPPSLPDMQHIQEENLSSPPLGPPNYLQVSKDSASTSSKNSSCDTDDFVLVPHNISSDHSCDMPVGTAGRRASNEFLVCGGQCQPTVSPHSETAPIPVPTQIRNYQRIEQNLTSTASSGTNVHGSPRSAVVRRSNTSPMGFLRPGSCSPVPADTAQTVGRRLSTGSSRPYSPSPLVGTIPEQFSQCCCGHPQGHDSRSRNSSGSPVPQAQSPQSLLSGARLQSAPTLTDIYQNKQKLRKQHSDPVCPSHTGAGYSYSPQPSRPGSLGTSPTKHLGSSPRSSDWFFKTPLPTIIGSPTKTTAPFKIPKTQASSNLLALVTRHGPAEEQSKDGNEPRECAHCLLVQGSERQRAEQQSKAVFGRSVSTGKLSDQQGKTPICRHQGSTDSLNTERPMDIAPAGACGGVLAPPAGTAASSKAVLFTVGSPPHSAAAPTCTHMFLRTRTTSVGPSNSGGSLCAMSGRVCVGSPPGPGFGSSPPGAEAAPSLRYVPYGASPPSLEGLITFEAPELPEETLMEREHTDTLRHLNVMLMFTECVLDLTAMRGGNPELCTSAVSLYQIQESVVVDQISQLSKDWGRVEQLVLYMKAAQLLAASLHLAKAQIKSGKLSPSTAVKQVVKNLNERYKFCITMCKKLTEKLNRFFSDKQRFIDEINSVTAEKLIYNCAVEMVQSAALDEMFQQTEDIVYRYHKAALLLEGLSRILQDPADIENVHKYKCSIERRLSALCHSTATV
Description: Inhibition of human recombinant ULK2 at 40 nM related to control ULK1.

Experiment [4] deals with T3, NUAK family SNF1-like kinase 2 (Homo sapiens) (UniProt Q9H093).
T3 sequence (whole entry): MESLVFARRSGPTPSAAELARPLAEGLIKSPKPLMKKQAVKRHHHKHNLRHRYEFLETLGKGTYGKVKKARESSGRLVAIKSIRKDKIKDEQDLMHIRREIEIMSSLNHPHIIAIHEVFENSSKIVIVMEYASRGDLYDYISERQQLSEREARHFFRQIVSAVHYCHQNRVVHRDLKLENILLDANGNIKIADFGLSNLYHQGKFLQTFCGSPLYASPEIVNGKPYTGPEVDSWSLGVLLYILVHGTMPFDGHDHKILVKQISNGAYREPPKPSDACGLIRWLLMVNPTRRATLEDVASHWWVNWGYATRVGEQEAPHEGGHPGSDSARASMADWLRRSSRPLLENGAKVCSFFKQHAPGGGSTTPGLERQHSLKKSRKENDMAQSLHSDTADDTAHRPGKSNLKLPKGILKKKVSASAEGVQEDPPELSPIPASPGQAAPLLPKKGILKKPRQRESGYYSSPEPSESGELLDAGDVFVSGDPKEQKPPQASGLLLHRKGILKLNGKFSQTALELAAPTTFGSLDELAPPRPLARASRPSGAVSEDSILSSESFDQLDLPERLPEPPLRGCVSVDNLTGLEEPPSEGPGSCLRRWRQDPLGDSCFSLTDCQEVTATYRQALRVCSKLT
Nature of the experiment: Inhibition of human recombinant NuaK2 at 500 nM in presence of ATP by radiometric assay relative to control.

In experiment [5] the target is Mitogen-activated protein kinase 10 (Homo sapiens) (UniProt P53779). Description: Inhibition of human recombinant JNK3 at 500 nM related to control ULK1.
Experiment [6] addresses RAC-gamma serine/threonine-protein kinase (Homo sapiens) (UniProt Q9Y243). Description: Inhibition of human recombinant AKT3 at 500 nM related to control ULK1.

Mitogen-activated protein kinase 10 (Homo sapiens), sequence (P53779 whole entry): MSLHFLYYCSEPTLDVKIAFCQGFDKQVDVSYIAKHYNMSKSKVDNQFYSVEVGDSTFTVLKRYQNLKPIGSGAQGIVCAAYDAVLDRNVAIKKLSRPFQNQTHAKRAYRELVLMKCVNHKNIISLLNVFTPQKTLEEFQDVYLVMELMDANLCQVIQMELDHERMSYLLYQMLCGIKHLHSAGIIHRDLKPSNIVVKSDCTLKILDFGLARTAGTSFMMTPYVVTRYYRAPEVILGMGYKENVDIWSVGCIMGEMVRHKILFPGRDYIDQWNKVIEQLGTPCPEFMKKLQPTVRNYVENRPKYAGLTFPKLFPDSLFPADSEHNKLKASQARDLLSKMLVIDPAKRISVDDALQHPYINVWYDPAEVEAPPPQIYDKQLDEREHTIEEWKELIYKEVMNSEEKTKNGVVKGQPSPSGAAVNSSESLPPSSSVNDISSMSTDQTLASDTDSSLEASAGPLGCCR
RAC-gamma serine/threonine-protein kinase (Homo sapiens), sequence (Q9Y243 whole entry): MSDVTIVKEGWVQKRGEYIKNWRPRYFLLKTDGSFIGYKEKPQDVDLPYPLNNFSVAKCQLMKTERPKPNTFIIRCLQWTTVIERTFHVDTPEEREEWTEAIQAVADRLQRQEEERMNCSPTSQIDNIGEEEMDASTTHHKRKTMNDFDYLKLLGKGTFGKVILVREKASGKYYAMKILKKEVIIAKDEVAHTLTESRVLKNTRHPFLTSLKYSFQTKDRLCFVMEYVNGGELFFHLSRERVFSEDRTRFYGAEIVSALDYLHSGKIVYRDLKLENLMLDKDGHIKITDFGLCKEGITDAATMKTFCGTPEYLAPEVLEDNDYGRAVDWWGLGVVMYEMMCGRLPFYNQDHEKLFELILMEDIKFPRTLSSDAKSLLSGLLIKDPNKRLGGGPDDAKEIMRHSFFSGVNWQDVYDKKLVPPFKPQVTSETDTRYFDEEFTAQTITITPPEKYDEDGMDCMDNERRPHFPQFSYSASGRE
ALK tyrosine kinase receptor (Homo sapiens), sequence (Q9UM73 19-1620 limits assumed): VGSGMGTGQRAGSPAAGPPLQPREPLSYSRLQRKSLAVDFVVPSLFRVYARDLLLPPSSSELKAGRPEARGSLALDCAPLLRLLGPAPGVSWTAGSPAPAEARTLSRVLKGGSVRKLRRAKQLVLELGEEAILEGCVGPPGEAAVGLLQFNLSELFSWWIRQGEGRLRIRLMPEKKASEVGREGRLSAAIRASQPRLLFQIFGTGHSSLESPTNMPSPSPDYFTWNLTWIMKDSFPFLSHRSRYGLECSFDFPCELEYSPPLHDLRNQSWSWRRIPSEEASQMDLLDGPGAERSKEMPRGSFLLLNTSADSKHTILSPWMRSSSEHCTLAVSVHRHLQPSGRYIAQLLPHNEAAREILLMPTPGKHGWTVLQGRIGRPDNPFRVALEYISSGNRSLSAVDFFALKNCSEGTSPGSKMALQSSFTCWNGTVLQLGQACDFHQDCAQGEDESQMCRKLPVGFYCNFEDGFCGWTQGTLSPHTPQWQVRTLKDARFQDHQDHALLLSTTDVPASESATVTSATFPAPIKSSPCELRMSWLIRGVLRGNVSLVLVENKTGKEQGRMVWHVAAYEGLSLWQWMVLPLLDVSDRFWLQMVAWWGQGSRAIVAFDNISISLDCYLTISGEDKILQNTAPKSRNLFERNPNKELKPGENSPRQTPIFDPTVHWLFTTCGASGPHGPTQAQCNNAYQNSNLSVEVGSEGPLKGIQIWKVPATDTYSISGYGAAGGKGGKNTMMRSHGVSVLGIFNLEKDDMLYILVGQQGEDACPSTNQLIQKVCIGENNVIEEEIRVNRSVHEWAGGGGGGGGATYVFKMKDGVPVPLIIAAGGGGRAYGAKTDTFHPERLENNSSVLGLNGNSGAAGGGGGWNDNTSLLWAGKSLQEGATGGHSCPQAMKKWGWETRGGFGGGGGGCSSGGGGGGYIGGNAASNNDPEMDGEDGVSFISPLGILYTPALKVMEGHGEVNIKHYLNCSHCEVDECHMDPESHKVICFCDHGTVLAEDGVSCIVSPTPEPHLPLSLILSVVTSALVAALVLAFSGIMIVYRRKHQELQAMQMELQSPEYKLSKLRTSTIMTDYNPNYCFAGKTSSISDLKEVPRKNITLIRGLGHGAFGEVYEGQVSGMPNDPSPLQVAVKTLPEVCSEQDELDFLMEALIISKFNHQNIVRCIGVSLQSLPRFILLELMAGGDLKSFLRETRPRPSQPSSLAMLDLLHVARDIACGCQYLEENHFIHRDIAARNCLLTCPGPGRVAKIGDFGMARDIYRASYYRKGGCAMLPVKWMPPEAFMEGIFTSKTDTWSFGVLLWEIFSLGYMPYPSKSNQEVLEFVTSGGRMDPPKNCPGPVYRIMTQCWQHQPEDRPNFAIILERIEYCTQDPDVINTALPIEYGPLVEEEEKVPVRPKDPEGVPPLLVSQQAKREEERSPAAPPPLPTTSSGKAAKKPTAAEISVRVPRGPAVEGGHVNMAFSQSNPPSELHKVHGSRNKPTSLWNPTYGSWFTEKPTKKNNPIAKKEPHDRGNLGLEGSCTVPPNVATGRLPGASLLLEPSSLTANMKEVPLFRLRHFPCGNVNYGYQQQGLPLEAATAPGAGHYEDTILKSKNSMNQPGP

One may read the inhibition as the percentage by which the read-out fell short of the control. `CC(C)[C@H](NC(=O)c1cc(-c2cnn3cc(-c4ccc(OCCN5CCCCC5)cc4)cnc23)cs1)C(F)(F)F`: the inhibition in experiment [1] is 0%. Also, the fold change (FC) in experiment [2] amounted to 0.
In the case of `O=C(N[C@@H](C1CC1)C(F)(F)F)c1cc(-c2cnn3cc(-c4ccc(F)cc4)cnc23)cs1`, the fold change (FC) in experiment [3] was determined as 0.63.
In the case of `CNC(=O)c1ccccc1Oc1nc(Nc2cc(OC)c(OC)c(OC)c2)ncc1Br`, the inhibition in experiment [4] came to 64%. Also, the fold change (FC) in experiment [5] stood at 0.04; in experiment [6], 0.07.
